Assays:
[1] = test system: Mus musculus; assay: Antidepressant activity in C57BL/6J mouse assessed as average force at 5 mg/kg, ip measured over 6 mins by tail suspension test (reference value: 0.281 +/- 0.018 to 0.359 +/- 0.027 N); format: functional
[2] = biological target: T1, 5-hydroxytryptamine receptor 7 (Homo sapiens, UniProt P34969); assay: Antagonist activity at human 5-HT7B receptor expressed in CHO cells assessed as inhibition of 5-CT induced cAMP production at 10^-7 M after 30 mins by TR-FRET assay; format: functional, cell-based
[3] = biological target: D(2) dopamine receptor (Homo sapiens, UniProt P14416); assay: Displacement of [3H]-Raclopride from human D2L receptor expressed in HEK293 cells after 1 hr; format: cell-based
Summary of the method: (§1)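 Membranes from stably transfected HEK293 cells were homogenized in assay buffer and spun twice at 35,000 g with a 15-min 37 °C step between. Binding ran 1 h at 37 °C and was stopped by rapid filtration, then filter radioactivity was counted. 5-HT6 buffer: 50 mM Tris-HCl, 0.5 mM EDTA, 4 mM MgCl2, with methiothepine for nonspecific binding. D2L buffer: Tris-HCl, EDTA, MgCl2, 120 mM NaCl, KCl, CaCl2, ascorbate, with (+)butaclamol for nonspecific binding. Triplicate, 7–8 concentrations (10^-11–10^-4 M).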

[4] = test system: Mus musculus; assay: Anxiolytic activity in ip dosed albino Swiss mouse assessed as increase in number of shocks accepted measured over 1 min, 15 secs by four plates test; format: functional; details: read-out: MED
Summary of the method: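 Male Albino Swiss mice, ip injection 60 min before test. Four-plate cage; after 15 s of habituation, each plate-to-plate crossing during a 1-min session is punished with a 0.8 mA, 0.5 s foot shock, followed by a 3-s shock-free interval. Number of shocks accepted is counted.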

[5] = test system: Mus musculus; assay: Antidepressant activity in C57BL/6J mouse assessed as number of events at 5 mg/kg, ip measured over 6 mins by tail suspension test (reference value: 1325.1 +/- 77.8 to 1773.4 +/- 109.9); format: functional
[6] = test system: Mus musculus; assay: Antidepressant activity in C57BL/6J mouse assessed as number of events at 0.625 mg/kg, ip measured over 6 mins by tail suspension test (reference value: 1325.1 +/- 77.8 to 1773.4 +/- 109.9); format: functional
[7] = test system: Mus musculus; assay: Antidepressant activity in ip dosed albino Swiss mouse assessed as decrease in immobility time at MED by forced swim test; format: functional
[8] = biological target: Adrenergic receptor alpha-1 (Rattus norvegicus); assay: Displacement of [3H]-prazosin from rat alpha1 adrenoceptor in rat cerebral cortex after 1 hr
[9] = test system: Mus musculus; assay: Antidepressant activity in C57BL/6J mouse assessed as average force at 0.625 mg/kg, ip measured over 6 mins by tail suspension test (reference value: 0.281 +/- 0.018 to 0.359 +/- 0.027 N); format: functional
[10] = test system: Mus musculus; assay: Antidepressant activity in C57BL/6J mouse assessed as immobility time at 0.625 mg/kg, ip measured over 6 mins by tail suspension test (reference value: 160.7 +/- 12 to 170.6 +/- 9 sec); format: functional
[11] = biological target: T2, 5-hydroxytryptamine receptor 1A (Homo sapiens, UniProt P08908); assay: Displacement of [3H]-8-OH-DPAT from human 5-HT1A receptor expressed in HEK293 cells after 1 hr; format: cell-based
T2 sequence (P08908 whole entry): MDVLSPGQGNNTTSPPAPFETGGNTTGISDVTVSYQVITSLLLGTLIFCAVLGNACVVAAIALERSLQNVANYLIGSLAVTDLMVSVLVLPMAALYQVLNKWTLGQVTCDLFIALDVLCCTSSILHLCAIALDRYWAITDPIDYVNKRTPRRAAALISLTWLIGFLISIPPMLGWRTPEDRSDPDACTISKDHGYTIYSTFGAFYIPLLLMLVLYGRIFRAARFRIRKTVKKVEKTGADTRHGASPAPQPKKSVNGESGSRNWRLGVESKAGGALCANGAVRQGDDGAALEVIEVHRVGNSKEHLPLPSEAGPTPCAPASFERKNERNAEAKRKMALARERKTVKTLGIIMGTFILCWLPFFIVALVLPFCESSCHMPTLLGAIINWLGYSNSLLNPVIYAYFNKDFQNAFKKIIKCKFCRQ
Summary of the method: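 Competition binding on membranes from HEK293 cells stably expressing human 5-HT7b or 5-HT1A. Incubation 1 h, at 37 °C for 5-HT7b and at room temperature for 5-HT1A. Non-specific binding defined with 10 µM 5-HT.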

[12] = test system: Mus musculus; assay: Toxicity in ip dosed C57BL/6J mouse assessed as effect on spontaneous locomotory activity at MED measured over 6 mins; format: organism-based; details: in vivo, 0.1 h
Summary of the method: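 Mice habituated 30 min in individual cages, then ambulation counted over a period matching each behavioural test: 6 min for the tail suspension test and 1 min 15 s for the four-plate test. Compounds given ip at the active doses.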

[13] = test system: Mus musculus; assay: Antidepressant activity in C57BL/6J mouse assessed as average force at […], ip measured over 6 mins by tail suspension test (reference value: 0.281 +/- 0.018 to 0.359 +/- 0.027 N); format: functional
[14] = test system: Mus musculus; assay: Toxicity in ip dosed Albino Swiss mouse assessed as effect on spontaneous locomotory activity at MED measured over 2 to 6 mins; details: in vivo
[15] = test system: Mus musculus; assay: Toxicity in ip dosed C57BL/6J mouse assessed as effect on spontaneous locomotory activity at MED measured over 1 min 15 secs; format: organism-based; details: in vivo
[16] = biological target: T1, 5-hydroxytryptamine receptor 7; assay: Antagonist activity at human 5-HT7B receptor expressed in HEK293 cells assessed as inhibition of 5-CT-induced cAMP production after 30 mins by TR-FRET assay; format: functional, cell-based
Summary of the method: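 HEK293 cells stably expressing human 5-HT7b, grown in DMEM with 10% dialyzed FBS and G418, then resuspended in HBSS with 5 mM HEPES, 0.5 mM IBMX and 0.1% BSA. 450 cells per well were incubated 30 min at room temperature with compound and 6.2 nM 5-CT. After lysis, cAMP was read by LANCE TR-FRET after 1 h. Triplicate, 8 concentrations (10^-11–10^-4 M). Kb = IC50/(1+A/EC50).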

[17] = biological target: 5-hydroxytryptamine receptor 6 (Homo sapiens, UniProt P50406); assay: Displacement of [3H]-LSD from human 5-HT6 receptor expressed in HEK293 cells after 1 hr; format: cell-based; summary of the method: as §1
[18] = test system: Mus musculus; assay: Antidepressant activity in C57BL/6J mouse assessed as immobility time at […], ip measured over 6 mins by tail suspension test (reference value: 160.7 +/- 12 to 170.6 +/- 9 sec); format: functional
[19] = test system: Mus musculus; assay: Antidepressant activity in C57BL/6J mouse assessed as number of events at […], ip measured over 6 mins by tail suspension test (reference value: 1325.1 +/- 77.8 to 1773.4 +/- 109.9); format: functional
[20] = test system: Mus musculus; assay: Toxicity in ip dosed albino Swiss mouse assessed as effect on spontaneous locomotory activity at MED measured over 2 to 6 mins; format: organism-based; details: in vivo
Summary of the method: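 Male Albino Swiss mice (22–28 g) received drug i.p. 60 min before testing, in 1% aqueous Tween 80 or distilled water. Each mouse was habituated alone in a plastic cage for 30 min, then ambulation was counted from 2 to 6 min. Groups of 6–10 animals, each used once.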

T1 sequence (P34969 whole entry): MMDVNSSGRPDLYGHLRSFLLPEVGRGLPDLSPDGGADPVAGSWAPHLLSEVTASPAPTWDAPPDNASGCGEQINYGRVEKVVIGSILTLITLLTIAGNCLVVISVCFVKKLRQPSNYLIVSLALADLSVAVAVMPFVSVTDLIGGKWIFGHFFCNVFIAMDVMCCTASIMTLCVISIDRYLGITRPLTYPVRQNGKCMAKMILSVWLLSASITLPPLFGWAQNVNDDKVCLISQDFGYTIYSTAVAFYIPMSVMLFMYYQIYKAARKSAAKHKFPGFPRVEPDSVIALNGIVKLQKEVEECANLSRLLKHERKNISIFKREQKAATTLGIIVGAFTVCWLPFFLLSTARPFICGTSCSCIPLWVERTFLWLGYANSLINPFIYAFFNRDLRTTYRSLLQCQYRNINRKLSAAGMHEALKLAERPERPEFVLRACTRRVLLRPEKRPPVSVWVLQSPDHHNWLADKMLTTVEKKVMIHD
Sequence of 5-hydroxytryptamine receptor 6 (P50406 whole entry): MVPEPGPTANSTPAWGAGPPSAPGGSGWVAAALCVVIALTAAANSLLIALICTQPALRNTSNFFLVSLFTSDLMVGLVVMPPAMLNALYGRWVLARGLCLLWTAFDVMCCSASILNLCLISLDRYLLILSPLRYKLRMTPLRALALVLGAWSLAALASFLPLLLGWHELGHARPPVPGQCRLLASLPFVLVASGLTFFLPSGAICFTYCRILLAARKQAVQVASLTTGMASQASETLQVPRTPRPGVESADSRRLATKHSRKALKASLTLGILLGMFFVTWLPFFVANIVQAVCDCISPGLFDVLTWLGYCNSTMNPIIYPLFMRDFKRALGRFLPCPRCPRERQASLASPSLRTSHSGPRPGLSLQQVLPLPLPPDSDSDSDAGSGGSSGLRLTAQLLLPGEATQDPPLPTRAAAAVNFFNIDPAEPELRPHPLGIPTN
Sequence of D(2) dopamine receptor (P14416 whole entry): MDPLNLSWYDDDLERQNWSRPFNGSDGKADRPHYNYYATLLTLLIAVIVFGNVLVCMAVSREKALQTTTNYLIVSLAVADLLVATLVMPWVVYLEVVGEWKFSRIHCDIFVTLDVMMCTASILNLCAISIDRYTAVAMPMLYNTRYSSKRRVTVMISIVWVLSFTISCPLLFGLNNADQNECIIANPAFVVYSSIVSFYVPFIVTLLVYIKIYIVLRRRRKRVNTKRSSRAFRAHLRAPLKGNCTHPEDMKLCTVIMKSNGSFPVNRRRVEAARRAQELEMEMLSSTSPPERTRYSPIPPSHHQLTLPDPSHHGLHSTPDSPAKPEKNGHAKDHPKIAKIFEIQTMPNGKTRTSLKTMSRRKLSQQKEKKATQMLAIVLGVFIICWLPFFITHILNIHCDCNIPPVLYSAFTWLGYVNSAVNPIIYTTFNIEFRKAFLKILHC

For `O=S(=O)(NC1CCN(CCOc2ccccc2C2CCCC2)CC1)c1cccc(F)c1`, which Activity [1] is on record?
The Activity was 0.426 N.

What about the inhibition [2] of the same molecule?
Its inhibition is 61%.

And the Ki [3]?
Its Ki is 322 nM.

And the minimal effective dose [4]?
The minimal effective dose was 1.25 mg/kg.

And the Activity [5]?
The Activity was 1682.

What about the Activity [6] of the same molecule?
The Activity was 1446.8.

What about the “inhibition (INH)” value [7] of the same molecule?
The value was 18%.

What about the Ki [8] of the same molecule?
The Ki was 1525 nM.

What about the Activity [9] of the same molecule?
Its Activity is 0.18 N.

What about the Time [10] of the same molecule?
Its Time is 234.4 s.

And the Ki [11]?
Its Ki is 545 nM.

What about the Activity [12] of the same molecule?
The Activity was “Non-toxic”.

And the Activity [13]?
Its Activity is 0.641 N.

And the Activity [14]?
Its Activity is “Non-toxic”.

And the Activity [15]?
The Activity was “Non-toxic”.

And the Kb [16]?
Its Kb is 85 nM.

And the Ki [17]?
Its Ki is 281 nM.

What about the Time [18] of the same molecule?
The Time was 103.5 s.

And the Activity [19]?
Its Activity is 1400.7.

And the Activity [20]?
The Activity was “Non-toxic”.

Source: ChEMBL document CHEMBL3758131, “Towards new 5-HT7 antagonists among arylsulfonamide derivatives of (aryloxy)ethyl-alkyl amines: Multiobjective based design, synthesis, and antidepressant and anxiolytic properties” (Eur J Med Chem, 2016)
